An excerpt weighted towards active compounds, which were near 5.4% of everything screened.
PostGolgi yeast = growth inhibition of a yeast mutant, post-Golgi transport screen; 98,000 tested, 0.9% active; inhibition, % at 10 µM; post-Golgi transport phenotypic cell assay;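 also: yeast cells grown in 1536-well plates; yeast grown about 18 h at 30C before absorbance read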
tolC growth inh = E. coli tolC mutant growth inhibition; 65,000 tested, 2.2% active; AID 573; growth inhibition, % at 10 µM (by protocol); E. coli BW25113 tolC mutant growth, OD615;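 active = growth inhibition at or above a cutoff equal to the mean over every tested compound plus 3 SD, cut at about 60% in these data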;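 also: growth measured after 20 h incubation at 37 °C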
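Material: E. coli BW25113 ΔtolC::kan, tolC deletion mutant strain. Measure: percent growth inhibition. Schedule: 37 °C, 20 h exposure. Doses: single-point testing at 10 µM. Signal: A615 absorbance measurement. Buffer or medium: kanamycin-containing LB broth (50 µg/mL).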
PLAP activator = activators of human placental alkaline phosphatase; 96,000 tested, 1.2% active; P05187; purified PLAP enzyme, luminescent substrate read-out; active compounds read high; activation fold at 20 µM; in the data active = activation fold above about 2
E coli WT exp = E. coli BW25113 growth inhibition, expanded screen. growth inhibition, % at 100 µM. 98,000 tested, 0.15% active. OD600 absorbance;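 active = growth inhibition above about 50% at one test dose, limit read from the data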;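 also: growth measured after 20 h incubation at 37 °C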
HePTP inh = inhibitors of human HePTP phosphatase | recombinant HePTP phosphatase activity, OD absorbance | AID 521 | inhibition, % at 20 µM | 110,000 tested, 0.64% active; in the data active = inhibition above about 50%;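 also: plate controls were vehicle for no effect and reference inhibitor for full effect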
Target sequence (P35236 whole entry, looked up): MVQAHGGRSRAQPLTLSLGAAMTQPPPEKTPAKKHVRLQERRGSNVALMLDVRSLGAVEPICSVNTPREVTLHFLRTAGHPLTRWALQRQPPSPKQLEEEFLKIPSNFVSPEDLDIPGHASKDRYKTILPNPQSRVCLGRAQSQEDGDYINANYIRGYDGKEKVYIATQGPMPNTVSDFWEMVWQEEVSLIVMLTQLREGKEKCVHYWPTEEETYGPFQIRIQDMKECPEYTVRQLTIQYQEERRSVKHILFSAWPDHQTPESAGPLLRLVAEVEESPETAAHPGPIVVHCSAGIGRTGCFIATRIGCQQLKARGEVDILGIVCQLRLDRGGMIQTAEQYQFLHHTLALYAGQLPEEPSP
PostGolgi ctrl = growth of the yeast control strain, post-Golgi counter-screen. efflux-deficient yeast background strain, growth absorbance A615, 16 h. inhibition, % at 10 µM. 98,000 tested, 5% active. AID 738
* marks the source's active call; other numbers are inactive results. Rule as the data show it, unless noted: active = inhibition above about 30%; inactive = the rest.

`CCN(CC)C(=O)COc1ccc2oc(C)c(C(=O)OC(C)C)c2c1` gave PostGolgi yeast -4.2, tolC growth inh 11.0, PLAP activator 2.6*, E coli WT exp -8.0, HePTP inh 6.5 and PostGolgi ctrl 9.8.
`CCc1nc2nc(C)cc(Nc3cccc(C(F)(F)F)c3)n2n1` gave PostGolgi yeast 7.7, tolC growth inh -5.7, PLAP activator 2.4*, E coli WT exp 0.0, HePTP inh -10.0 and PostGolgi ctrl 11.1.
For CC(=O)Nc1ccc(OCC(O)Cn2c3ccccc3c3ccccc32)c(C)c1 (stereo not given) the results were PostGolgi yeast 0.3, PLAP activator 1, E coli WT exp -3.0 and PostGolgi ctrl 46.1*.
O=C(Nc1nnc(-c2cccs2)o1)c1cccc(F)c1 was read as tolC growth inh 100.0* and HePTP inh -3.8.
`CC(=O)N1CCN=C1SCc1c(F)cccc1Cl` gave PostGolgi yeast 3.2, tolC growth inh -3.0, PLAP activator 0.8, E coli WT exp 6.0, HePTP inh -3.7 and PostGolgi ctrl 32.0*.
CCOC(=O)c1cnc(-n2nc(C)cc2C)nc1Nc1ccc(N(C)C)cc1 was read as PostGolgi yeast 2.3, tolC growth inh 78.3*, E coli WT exp 7.0, HePTP inh 4.4 and PostGolgi ctrl 28.8.
For COc1cccc(/C=N/Nc2nc(C)cc(=O)[nH]2)c1O the results were HePTP inh -5.9.
N/C(=N\OC(=O)COc1ccc2ccccc2c1)c1ccc(Cl)cc1 was read as HePTP inh 6.4.
Nn1c(CN2CCCCC2)nc2ccccc2c1=O was read as PostGolgi yeast -2.0, tolC growth inh -10.1, PLAP activator 1, E coli WT exp 0.0, HePTP inh -6.4 and PostGolgi ctrl 30.8*.
Cc1cccn2c(=O)c(/C=C3\SC(=S)N(Cc4ccco4)C3=O)c(NCCCn3ccnc3)nc12 was read as HePTP inh 62.2*.
For CCS(=O)(=O)N1CCC(C(=O)N2CCOCC2)CC1 the results were PostGolgi yeast -4.5, tolC growth inh -18.8, PLAP activator 1, E coli WT exp 1.0, HePTP inh 1.1 and PostGolgi ctrl 2.8.
Screening Cc1c(OCc2ccccc2F)ccc2c3c(c(=O)oc12)CCC3 returned HePTP inh -9.1.
Screening COc1ccc(Nc2ncnc3nc[nH]c23)cc1OC returned PostGolgi yeast -4.2, tolC growth inh -20.8, PLAP activator 2*, E coli WT exp 0.0, HePTP inh 4.0 and PostGolgi ctrl 4.3.
Cc1cc(N2C(=O)C(=O)/C(=C(/O)c3ccc(F)cc3)C2c2cccc(Br)c2)no1 (stereo not given) was read as PostGolgi yeast 6.7, tolC growth inh 9.2, PLAP activator 1.2, E coli WT exp -1.0, HePTP inh 8.7 and PostGolgi ctrl 11.1.
For CCOC(=O)c1ccc(-c2ccc(/C=C3\C(=O)NC(=O)C(C#N)=C3C)o2)cc1 the results were HePTP inh -15.0.
`Cc1onc(-c2ccccc2)c1C(=O)Nc1ccc(I)cc1` gave HePTP inh -1.1.
Screening c1ccc(-c2csc(N3CCCCCC3)n2)cc1 returned PostGolgi yeast 6.1, tolC growth inh 16.5, PLAP activator 0.9, E coli WT exp 3.0, HePTP inh 4.7 and PostGolgi ctrl 3.9.
`O=C(Nc1ccccc1)c1ccc2c(c1)OCCO2` gave PostGolgi yeast 1.0, PLAP activator 1, E coli WT exp 13.0 and PostGolgi ctrl 2.4.
Screening O=C(NC(=S)Nc1ccc(Cl)cn1)C(c1ccccc1)c1ccccc1 returned PostGolgi yeast 29.5, PLAP activator 0.9, E coli WT exp -1.0 and PostGolgi ctrl 33.6*.
CCc1nc(N2CCCC(C)C2)c2oc3ccccc3c2n1 (stereo not given) was read as PostGolgi yeast 10.4, tolC growth inh 100.0*, PLAP activator 1.3, E coli WT exp 10.0, HePTP inh 5.7 and PostGolgi ctrl 47.5*.
